Results from PMC4485437 (Biochemistry, 2015).

Legend:
VcMTANA113P [1] = target: T1, VcMTANA113P (Vibrio cholerae serotype O1, UniProt Q9KPI8, A113P); test: Titration of [14C]MTDIA to MTAN; assay type: binding; settings: MTAN dimer 27−33 μM
[2] = target: T2, VcMTANA113P/V153I (VcMTANDOUBLE) (Vibrio cholerae serotype O1, UniProt Q9KPI8, A113P/V153I); test: Titration of [14C]MTDIA to MTAN; assay type: binding; settings: MTAN dimer 27−33 μM
[3] = target: T2, VcMTANA113P/V153I (VcMTANDOUBLE); test: Isothermal titration calorimetry; assay type: binding
EcMTAN [4] = target: T3, EcMTAN (Escherichia coli, UniProt P0AF12); test: Isothermal titration calorimetry; assay type: binding; settings: 25°C; for ΔG: calculated from Ki*; for TΔS: from Gibbs free energy equation
Method in brief: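 Copurified adenine stripped by dialysis against phosphate buffer with activated charcoal. 60–120 μM dimer in cell, dialysate as reference. Test compound in dialysate; solutions filtered and degassed. Titrated at 25°C. Isotherms fit to two independent sites; ΔH from integrated heat. ΔG = RT ln Ki*, using first-site […] from low-substrate luciferase-coupled assay. −TΔS from ΔG = ΔH − TΔS.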

VcMTAN (WT) [5] = target: T4, VcMTAN (WT) (Vibrio cholerae serotype O1, UniProt Q9KPI8); test: Isothermal titration calorimetry; assay type: binding; settings: 25°C; for ΔG: calculated from Ki*; for TΔS: from Gibbs free energy equation
Method in brief: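 Enzyme expressed in E. coli BL21(DE3) and Ni-NTA purified, then stripped of bound adenine by dialysis against phosphate buffer with activated charcoal. Sample cell held 60–120 μM dimer; test compound in dialysate was injected, degassed solutions, 25°C. Fit to a two-independent-site model gave ΔH per catalytic site. ΔG = RT ln Ki*, with Ki* from 0.8 mM MTA plus xanthine oxidase at 305 nm. −TΔS came from the Gibbs equation.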

VcMTAN (WT) [6] = target: T4, VcMTAN (WT); test: Titration of [14C]MTDIA to MTAN; assay type: binding; settings: MTAN dimer 27−85 μM
VcMTANV153I [7] = target: T5, VcMTANV153I (Vibrio cholerae serotype O1, UniProt Q9KPI8, V153I); test: Isothermal titration calorimetry; assay type: binding
VcMTANA113P [8] = target: T1, VcMTANA113P; test: Isothermal titration calorimetry; assay type: binding; settings: for ΔH / ΔG / TΔS: 25°C; for ΔG: calculated from Ki*; for TΔS: from Gibbs free energy equation
[9] = target: T6, VcMTANA113P/V153I/R158G (Vc[…]) (Vibrio cholerae serotype O1, UniProt Q9KPI8, A113P/R158G/V153I); test: Isothermal titration calorimetry; assay type: binding; settings: single site, 25°C
VcMTANV153I [10] = target: T5, VcMTANV153I; test: Titration of [14C]MTDIA to MTAN; assay type: binding; settings: MTAN dimer 27−33 μM
[11] = test system: E. coli DHFR (EcDHFR) Asp27Glu; settings: Asp27Glu vs native EcDHFR; cited from earlier work
[12] = target: T6, VcMTANA113P/V153I/R158G (Vc[…]); test: Luminescence-based steady-state kinetic assay; assay type: biochemical; settings: substrate MTA
VcMTAN (WT) [13] = target: T4, VcMTAN (WT); test: Luminescence-based steady-state kinetic assay; assay type: biochemical; settings: substrate MTA
VcMTANA113P [14] = target: T1, VcMTANA113P; test: Luminescence-based steady-state kinetic assay; assay type: biochemical; settings: substrate MTA
EcMTAN [15] = target: T3, EcMTAN; test: Luminescence-based steady-state kinetic assay; assay type: biochemical; settings: substrate MTA
Method in brief: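 His6-tagged enzyme was expressed in E. coli BL21(DE3) (1 mM IPTG, 37°C, 10 h) and purified on Ni-NTA. Product adenine was converted to ATP by excess yeast APRTase (20 microunits/well) and C. symbiosum PPDK (320 microunits/well), then read by luciferase luminescence at 570 nm. Enzyme 5–25 pM; reactions started with 0.02–1 μM MTA.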

[16] = target: T2, VcMTANA113P/V153I (VcMTANDOUBLE); test: Luminescence-based steady-state kinetic assay; assay type: biochemical; settings: substrate MTA
VcMTANV153I [17] = target: T5, VcMTANV153I; test: Luminescence-based steady-state kinetic assay; assay type: biochemical; settings: substrate MTA
[18] = single site, 25°C, from Gibbs free energy equation

In the case of `CSC[C@H]1CN(Cc2c[nH]c3c(N)ncnc23)C[C@@H]1O` [MTDIA, 4′-deaza-1′-aza-2′-deoxy-1′-(9-[^14C]methylene)-Immucillin-A], the “binding of MTDIA* on titration to one or two catalytic sites per dimer” value (“binding of MTDIA* on titration … per dimer” below) (VcMTANA113P [1]) is reported as “complete binding at the first site and near-stoichiometric binding at the second site”, the “binding of MTDIA* on titration … per dimer” value [2] is reported as “left more MTDIA* unbound as both the first and second sites were titrated” and the “enthalpy of MTDIA binding more favorable than that of VcMTANA113P” value ([3]; VcMTANDOUBLE vs VcMTANA113P) is reported as -1.0 kcal/mol. For the same compound, the ΔH ([3]; single site, 25°C) was -3.9 ± 0.1 kcal/mol, the ΔG ([3]; single site, 25°C, calculated from Ki*) was -15.7 ± 0.1 kcal/mol and the TΔS [3, 18] was -11.8 ± 0.1 kcal/mol. It also gave a ΔH (EcMTAN [4]; first site) of -18.9 ± 0.2 kcal/mol, a ΔG (EcMTAN [4]; first site) of -17.4 ± 0.9 kcal/mol and a TΔS (EcMTAN [4]; first site) of 1.5 ± 0.9 kcal/mol. It also gave a ΔH (EcMTAN [4]; second site) of -16.8 ± 0.2 kcal/mol, a ΔG (EcMTAN [4]; second site) of -10.2 ± 0.1 kcal/mol and a TΔS (EcMTAN [4]; second site) of 6.6 ± 0.2 kcal/mol. For the same compound, the ΔH (VcMTAN (WT) [5]; first site) was -6.0 ± 0.2 kcal/mol, the ΔG (VcMTAN (WT) [5]; first site) was -15.8 ± 0.1 kcal/mol and the TΔS (VcMTAN (WT) [5]; first site) was -9.8 ± 0.2 kcal/mol. The ΔH (VcMTAN (WT) [5]; second site) was -2.6 ± 0.3 kcal/mol, the ΔG (VcMTAN (WT) [5]; second site) was -14.3 ± 0.2 kcal/mol and the TΔS (VcMTAN (WT) [5]; second site) was -11.7 ± 0.4 kcal/mol. The “binding of MTDIA* on titration … per dimer” value (VcMTAN (WT) [6]) was “complete binding at the first site and near-stoichiometric binding at the second site”, the “enthalpy of MTDIA binding more favorable than that of VcMTANA113P” value (VcMTANV153I [7]; VcMTANV153I vs VcMTANA113P) was -2.0 kcal/mol and the ΔH (VcMTANV153I [7]; single site, 25°C) was -4.9 ± 0.1 kcal/mol. The TΔS (VcMTANV153I [7]; [18]) was -5.7 ± 0.2 kcal/mol, the “enthalpy of MTDIA binding less favorable than parent VcMTAN” value (VcMTANA113P [8]; VcMTANA113P vs VcMTAN) was 3 kcal/mol and the ΔH (VcMTANA113P [8]; first site) was -2.9 ± 0.1 kcal/mol. For the same compound, the ΔG (VcMTANA113P [8]; first site) was -13.9 ± 0.1 kcal/mol, the TΔS (VcMTANA113P [8]; first site) was -11.0 ± 0.1 kcal/mol and the ΔH (VcMTANA113P [8]; second site) was -1.8 ± 0.2 kcal/mol. The ΔG (VcMTANA113P [8]; second site) was -13.5 ± 0.8 kcal/mol, the TΔS (VcMTANA113P [8]; second site) was -11.7 ± 0.8 kcal/mol and the ΔH [9] was -4.8 ± 0.2 kcal/mol. For the same compound, the ΔG ([9]; calculated from Ki*) was -13.3 ± 0.1 kcal/mol, the TΔS ([9]; from Gibbs free energy equation) was -8.5 ± 0.2 kcal/mol and the “binding of MTDIA* on titration … per dimer” value (VcMTANV153I [10]) was “left more MTDIA* unbound as both the first and second sites were titrated”.
For `CN(Cc1cnc2nc(N)nc(N)c2n1)c1ccc(C(=O)N[C@@H](CCC(=O)O)C(=O)O)cc1` [methotrexate], the methotrexate affinity decrease [11] is given as 176 fold.
For `Nc1nc(=O)c2c([nH]1)NCC(CNc1ccc(C(=O)N[C@@H](CCC(=O)O)C(=O)O)cc1)=N2` [DHF, 7,8-dihydrofolate], the “KM(DHF) increase” value [11] is listed as 20 fold.
In the case of 5′-methylthioadenosine [MTA], the kcat [12] is reported as 0.11 ± 0.01 s⁻¹, the Km ([12]; first-catalytic site filling) is reported as 0.536 ± 0.122 µM and the kcat (VcMTAN (WT) [13]) is reported as 0.18 ± 0.01 s⁻¹. The Km (VcMTAN (WT) [13]; first-catalytic site filling) was 0.061 ± 0.006 µM, the kcat (VcMTANA113P [14]) was 0.17 ± 0.01 s⁻¹ and the Km (VcMTANA113P [14]; first-catalytic site filling) was 0.262 ± 0.029 µM. The kcat (EcMTAN [15]) was 0.32 ± 0.01 s⁻¹, the Km (EcMTAN [15]; first-catalytic site filling) was 0.139 ± 0.018 µM and the kcat [16] was “(7.4 ± 3) × 10^−2 s^−1”. For the same compound, the Km ([16]; first-catalytic site filling) was 0.202 ± 0.023 µM, the kcat (VcMTANV153I [17]) was “(7.9 ± 4) × 10^−3 s^−1” and the Km (VcMTANV153I [17]; first-catalytic site filling) was 0.43 ± 0.047 µM.
